Sampled rows, rich in hits. Any-hit rate of the full collection: about 2.9%.
CHO-K1 Ca ag: counter-screen for M1 agonists: effect in parental CHO-K1 cells; Fluo-8 calcium fluorescence; scaled to maximal ATP response, vehicle zero; activation, % at 3 µM; 0.48% of 360,000 active; in the data active = activation above about 15%;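 also: untransfected CHO-K1 host cells lacking M1 receptor as counterscreen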
CHO parental Ca: ATP-evoked calcium signal inhibitors, parental CHO, primary screen, counter-screen for OX1R antagonist project, cell-based, fluorescence, Fluo-8 calcium dye. parental CHO-K1, ATP-induced calcium, Fluo-8 fluorescence. inhibition, % at 5.6 µM. 0.63% of 330,000 active. AID 463079, 2010;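 active = inhibition above that plate's mean sample inhibition plus 3 SD, cut at about 26% in these data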;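 also: 0% = ATP-challenged DMSO wells and 100% = DMSO wells without ATP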
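Assay system: untransfected parental CHO cell line. Also added: ATP agonist challenge. Dosing: one dose, 5.6 µM nominal. Measured by: Fluo-8 fluorescence. Read-out: % inhibition. Benchmarks: ATP wells versus no-ATP DMSO wells. Repeats: no replicates.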
OX1R antag-1: antagonists of human orexin 1 receptor (OX1R); AID 485270, 2010; inhibition, % at 6.6 µM; Orexin/Hypocretin receptor type 1 (Homo sapiens), O43613; OX1R-expressing cells, FRET antagonist read-out; 1.8% of 330,000 active; in the data active = inhibition mostly above about 38%, no sharp cut-off; inactive = mostly below about 40%;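 also: 0% = agonist challenge alone and 100% = reference antagonist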
Target sequence (O43613 whole entry, looked up): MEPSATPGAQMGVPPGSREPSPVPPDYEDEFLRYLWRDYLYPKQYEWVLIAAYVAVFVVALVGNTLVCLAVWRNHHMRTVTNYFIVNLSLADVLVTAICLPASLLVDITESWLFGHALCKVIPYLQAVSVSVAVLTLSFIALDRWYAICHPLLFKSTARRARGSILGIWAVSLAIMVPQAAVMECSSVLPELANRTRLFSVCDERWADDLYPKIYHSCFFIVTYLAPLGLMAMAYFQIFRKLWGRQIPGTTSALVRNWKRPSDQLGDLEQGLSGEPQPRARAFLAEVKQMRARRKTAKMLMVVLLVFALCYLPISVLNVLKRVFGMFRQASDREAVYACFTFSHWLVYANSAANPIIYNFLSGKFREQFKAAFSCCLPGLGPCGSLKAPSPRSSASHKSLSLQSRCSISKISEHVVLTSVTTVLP
CHO-K1 Ca antag: counter-screen for M1 antagonists: effect in parental CHO-K1 cells; ATP-induced calcium, Fluo-8 fluorescence; inhibition, % at 3 µM; 0.6% of 360,000 active;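 active = inhibition above a per-plate cutoff, the plate's mean sample inhibition plus 3 SD, cut at about 24% in these data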;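 also: 0% = DMSO plus EC80 ATP and 100% = DMSO alone without ATP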
M1 PAM parental: nonselective calcium activators in parental CHO-K1 cells, primary screen, counter-screen for M1 PAM project, cell-based, Fluo-8 calcium fluorescence, full deck, 1536-well | ATP EC20; 0% at ATP EC20, 100% at ATP max | activation, % at 3 µM | 0.02% of 360,000 active | AID 602247, 2012;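 active = activation above the run cutoff, the mean activation of all test compounds plus 3 SD, cut at about 40% in these data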;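 also: peak over basal fluorescence ratio in a 140 s read after ATP addition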
OX1R antag-2: OX1R (HCRTR1) antagonists, primary screen, fluorescence, CHO/OX1R cells, Fluo-8 calcium, orexin A; 0.43% of 330,000 active; Fluo-8 calcium fluorescence; inhibition, % at 5 µM;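 active = inhibition above its plate's threshold, mean inhibition of all tested compounds on the plate plus 3 SD, cut at about 37% in these data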;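 also: 0% = orexin A challenge wells and 100% = SB-334867-A antagonist wells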
* hit, by the source's call; / = not tested or not shown.

SMILES | CHO-K1 Ca ag | CHO parental Ca | OX1R antag-1 | CHO-K1 Ca antag | M1 PAM parental | OX1R antag-2
Cc1ccc(Cn2nnc(C(=O)Nc3cccc(C)c3C)c2N)cc1 | 13.2 | 25.5 | 3.1 | 14.0 | 2.8 | 37.1*
CC(C)[C@H](NS(=O)(=O)c1ccccc1F)C(=O)NC1CCCCC1 | 0.8 | -11.3 | 39.1* | -15.0 | 20.1 | 29.3
O=c1[nH]c(=O)c2nnc(N/N=C/c3ccccc3F)nc2[nH]1 | -0.1 | -3.6 | 38.2 | -0.9 | -14.7 | -1.4
O=C(O)C1CSCN1S(=O)(=O)c1cccc2nsnc12 (stereo not drawn) | -0.4 | 1.0 | 40.8* | -31.7 | -3.1 | -6.2
Clc1ccc(CN2C3=NCCCN3c3ccccc32)c(Cl)c1 | 2.4 | -22.1 | 5.3 | -3.7 | -23.6 | -21.8
c1ccc(C2CC(c3ccccc3)C(c3ccccc3)N2)cc1 (stereo not drawn) | -0.4 | -14.4 | -3.7 | 0.3 | -3.6 | -46.1
O=C(O)c1ccc(CSc2nc3ccc(NC(=O)c4ccccc4C(=O)O)cc3s2)cc1 | 1.2 | -16.6 | 20.2 | -2.4 | 1.2 | -11.6
O=C(N/N=C\c1c(O)ccc2ccccc12)c1ccc(O)cc1 | 1.8 | -16.9 | 9.3 | -7.9 | 14.9 | -21.6
CC(NC(=O)CN(c1cccc(C(F)(F)F)c1)S(=O)(=O)c1ccc(Cl)c([N+](=O)[O-])c1)c1ccccc1 (stereo not drawn) | 2.0 | 36.3* | 4.3 | 2.5 | -0.1 | 22.1
C/C(=N/NC(=O)C1CCCC1)c1ccc(NC(=O)C(F)(F)F)cc1 | 0.4 | -2.4 | -0.4 | -4.2 | 15.4 | 2.7
O=C(NCCCn1ccnc1)c1cc(-c2cccnc2)nc2ccc(Br)cc12 | 17.3* | -10.2 | 2.6 | -2.3 | 4.3 | -8.3
COc1ccc(OCC(=O)Nc2ccc(N3CCN(C(=O)c4ccccc4)CC3)c(Cl)c2)cc1 | 14.6 | 43.4* | 22.7 | 24.9* | -23.4 | 18.0
S=C(NCc1cccs1)Nc1cc(Cl)cc(Cl)c1 | 13.7 | 39.0* | 25.0 | 15.7 | 3.0 | 13.8
N#CCCN1CCN(C2=NC(=O)/C(=C\c3cccs3)S2)CC1 | -0.5 | 10.8 | 42.0* | 2.6 | -2.0 | -5.0
CCN(CC)c1ccc(NC(=O)/C=C\c2ccccc2Cl)cc1 | 0.1 | -17.9 | 40.1* | 5.8 | -7.0 | 12.0
CCN(CCCNC(=O)c1nn(C)c2c1CS(=O)(=O)c1ccccc1-2)Cc1ccccc1 | 0.0 | -19.9 | 4.1 | 13.0 | -8.2 | -9.3
OCCCCCNc1ncnc2ccccc12 | 15.4* | 18.5 | 33.5 | 3.5 | 3.4 | 6.2
CC(=O)N1CCc2cc(N=NC3=C(O)CC(C)(C)CC3=O)ccc21 | 0.0 | 2.7 | 56.1* | -7.2 | 8.3 | -5.0
Oc1ccc(-c2csc(Nc3ccc4c(c3)OCO4)n2)c(O)c1 | -0.3 | / | / | -3.5 | -14.3 | /
CCOc1ccc(NS(=O)(=O)c2ccc(NC(=S)NC(=O)C(C)C)cc2)cc1 | 2.8 | 5.8 | 4.6 | 2.5 | 0.6 | 20.1
O=C(O)CN1C(=O)c2ccc(Oc3ccc([N+](=O)[O-])cc3)cc2C1=O | 1.3 | -1.2 | 52.6* | -3.3 | -1.4 | 11.4
CCn1c(=O)c(C(=O)NNC(=O)c2cccc(Cl)c2)c(O)c2ccccc21 | 22.4* | 94.6* | 27.5 | 3.1 | -3.2 | 98.3*
CCNc1ccc(C(=O)OCC(=O)NCc2ccc(C)cc2)cc1[N+](=O)[O-] | 1.4 | -16.4 | 20.7 | -13.1 | 27.5 | -22.6
Cc1cc2c(cc1S(=O)(=O)N(C)Cc1ccccc1)n(C)c(=O)c(=O)n2C | 0.0 | -6.8 | 14.0 | -1.7 | 10.1 | 10.2
O=[N+]([O-])c1ccc(S(=O)(=O)N2CCN(C3CCN(Cc4ccccc4)CC3)CC2)cc1 | 9.3 | -15.2 | 63.4* | -9.5 | 2.3 | -12.1
SMILES | CHO-K1 Ca ag | CHO parental Ca | OX1R antag-1 | CHO-K1 Ca antag | M1 PAM parental | OX1R antag-2
CC(C)c1ccc(N=Cc2c(O)c3ccccc3oc2=O)cc1 | 0.4 | -20.5 | 20.3 | -8.1 | 20.3 | -20.8
CC(=O)c1ccc(N2CCN(C(=O)c3ccc(C(=O)c4ccccc4)cc3)CC2)cc1 | 3.4 | -11.6 | 5.1 | -12.9 | 5.1 | 7.1
COc1cc(NC(=O)c2ccccc2)c(OC)cc1NC(=O)CN1CCCCC1 | -0.5 | -23.6 | 30.9 | 26.3* | -5.7 | -27.6
O=C(COc1ccc(Br)cc1)Nc1ccccc1C(=O)N1CCOCC1 | 3.3 | -11.2 | 22.6 | 2.9 | -2.2 | -4.5
Cc1nn(-c2ccccc2)c(C)c1C(=O)NCc1ccccc1F | 1.3 | -18.1 | 12.1 | -13.5 | 5.8 | -8.9
CC1=C(C(=O)OCC2CCCO2)C(c2ccc(Cl)cc2)NC(=O)N1 (stereo not drawn) | 2.9 | -5.0 | -0.4 | -1.8 | -5.8 | -21.2
COc1cc(C2c3c(c(C)c(C)oc3=O)Oc3c(C)c(C)oc(=O)c32)ccc1OS(=O)(=O)c1ccc(C)cc1 | -0.3 | -4.2 | 9.8 | 9.3 | -15.7 | 4.1
O=C(N/N=C/c1ccc(Cl)c([N+](=O)[O-])c1)c1cnccn1 | 0.2 | -11.7 | 56.8* | -12.0 | 25.3 | -9.8
CCCCNC(=O)C1c2ccccc2OCC(=O)N1CCOC (stereo not drawn) | -0.2 | / | / | -14.4 | -4.1 | /
CCc1ccc2c(CC(=O)Nc3cccc(S(=O)(=O)N4CCOCC4)c3)coc2c1 | 0.1 | -5.9 | 8.2 | -0.1 | 1.0 | -0.1
COC(=O)C1CCCN1S(=O)(=O)c1ccc2ccccc2c1 (stereo not drawn) | 0.4 | -17.1 | 11.6 | 10.6 | 8.2 | -7.3
CN(C)CCCN1C(=O)c2cc3ccccc3cc2C1=O | -0.1 | 3.4 | 11.7 | 7.6 | -20.0 | -3.3
CCOC(=O)N1CCC(N2Cc3cccc(C(=O)NC(C)c4ccc5c(c4)OCCO5)c3C2=O)CC1 (stereo not drawn) | -0.7 | -16.4 | 6.9 | 41.6* | -7.0 | -39.2
COc1ccc(Cn2nc(C)cc2C)cc1OC | 1.4 | 98.6* | 16.9 | -17.0 | 26.1 | -8.7
Cc1ccc(NC(=O)COc2ccc(C(=O)c3ccccc3)cc2)c(O)c1 | 14.1 | 12.9 | 24.3 | 11.8 | -11.1 | 6.2
Cc1cc(C)c(NC(=O)COC(=O)c2ccc([N+](=O)[O-])s2)c(C)c1 | 0.8 | -5.3 | 29.7 | -7.3 | 23.0 | -1.7
O=C(Nc1ccc2ccccc2c1)c1ccccc1O | 8.3 | 8.6 | 54.8* | 8.1 | -9.4 | 8.6
CCCC1C2C(=O)N(c3cccc(C)c3)C(=O)C2ON1c1ccccc1 (stereo not drawn) | 16.8* | -26.1 | 12.8 | -0.4 | 7.0 | -35.5
O=C(NC(=S)Nc1ccc(C(=O)N2CCOCC2)cc1)c1ccc([N+](=O)[O-])cc1 | 0.8 | -1.8 | 15.0 | -2.2 | 7.4 | -7.4
Cc1ccc(NS(=O)(=O)c2ccc(C3CCCCC3)cc2)cc1 | 9.4 | 42.1* | 11.3 | 10.8 | 12.2 | 56.3*
CC1Sc2ccc(S(=O)(=O)CCC(=O)N3CCN(c4cccc(Cl)c4)CC3)cc2NC1=O (stereo not drawn) | 14.6 | 33.9* | 14.3 | 19.6 | -22.4 | 13.2
COc1ccc([C@@H]2CC=C(C(=O)O)[C@H](c3ccc(Cl)cc3)N2S(=O)(=O)c2ccccc2C)cc1 | -0.3 | -26.4 | 48.2* | -2.9 | -6.5 | -13.8
